Source: ChEMBL document CHEMBL1134616, “Novel 7-oxyiminomethyl derivatives of camptothecin with potent in vitro and in vivo antitumor activity” (J Med Chem, 2001)

Experiments:
[1] = test system: NCI-H460; test: Percentage of body weight loss in CD1 mice with human Non-Small-Cell tumor xenograft at a oral dose of 5 mg/kg; format: functional
In short: (§1)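 Nude athymic CD1 mice, 8–10 weeks old, bearing s.c. human lung tumor xenografts in both flanks. Given oral drug in 10 mL/kg on a q4dx4 schedule, beginning when tumors were visible but not measurable. Read-out is percent body weight loss after drug treatment.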

[2] = test system: NCI-H460; test: Complete response in CD1 mice with human Non-Small-Cell tumor at a oral dose of 9 mg/kg after treatment with compound; format: functional
In short: (§2)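 Nude athymic CD1 mice, 8–10 weeks old, bearing s.c. human lung tumor xenografts (tumor fragments implanted in both flanks). Oral dosing on a q4dx4 schedule at 10 mL/kg, starting when tumors were visible but not measurable. A complete response was scored as no evidence of tumor for at least 10 days after the end of treatment.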

[3] = test system: NCI-H460; test: Percentage inhibition of tumor volume in treated versus control mice against human Non-Small-Cell tumor xenograft at a oral dose of 15 mg/kg; format: functional; conditions: Mus musculus
In short: (§3)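 Nude athymic CD1 mice, 8–10 weeks old, with human lung tumor fragments implanted s.c. in both flanks. Oral dosing in 10 mL/kg, q4dx4, started when tumors were visible but not measurable. Tumor volume = d²×D/2 from caliper diameters. Percent inhibition of treated versus control volume taken 7–10 days after the last dose. Volumes compared by Student's t test, P<0.05.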

[4] = test system: NCI-H460; test: No. of dead mice/ total no of mice with human Non-Small-Cell tumor xenograft at a oral dose of 5 mg/kg; format: ADME, organism-based; set-up: dose 5 mg/kg, route oral; conditions: in vivo
In short: (§4)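 Human lung tumor s.c. xenografts (fragments, both flanks) in nude athymic CD1 mice aged 8–10 weeks. Oral q4dx4 dosing at 10 mL/kg, begun when tumors were visible but not measurable. Toxicity is recorded as the number of dead mice over the total number of treated mice.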

[5] = Percentage of body weight loss in mice bearing lung carcinoma LX-1 at a oral dose of 15 mg/kg; format: functional, Mus musculus; in short: as §1
[6] = Log 10 cell kill induced in mice bearing lung carcinoma LX-1 at a oral dose of 15 mg/kg; format: functional, Mus musculus
In short: (§5)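 Nude athymic CD1 mice, 8–10 weeks, carrying s.c. human lung tumor fragments in both flanks. Given per os on a q4dx4 schedule at 10 mL/kg, starting when tumors were visible but not measurable. Volume = d²×D/2. Log10 cell kill = T−C/3.32 × tumor doubling time, where T and C are the days for treated and control tumors to reach a mean volume of 1000 mm³.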

[7] = Cytotoxicity against human non-small-cell lung carcinoma cell line H460 (NSCLC-H460); format: functional, cell-based
In short: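 Logarithmically growing cells were seeded in duplicate, exposed to drug for 1 h starting 24 h after seeding, and counted by Coulter counter 72 h after exposure. Drug was dissolved in DMSO before dilution. The IC50 is the concentration giving a 50% decrease in growth relative to untreated control.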

[8] = test system: NCI-H460; test: Complete response in CD1 mice with human Non-Small-Cell tumor at a oral dose of 5 mg/kg after treatment with compound; format: functional
In short: (§6)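 Nude athymic CD1 mice, 8–10 weeks old, carrying serially passaged human lung tumor fragments implanted s.c. in both flanks. Oral dosing in 10 mL/kg on a q4dx4 schedule, begun once tumors were visible but not yet measurable. Complete response means no detectable tumor for at least 10 days after the end of treatment.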

[9] = test system: Homo sapiens; test: Percentage inhibition of tumor volume in treated versus control mice against human Non-Small-Cell tumor xenograft at a oral dose of 5 mg/kg; format: functional; in short: as §3
[10] = Percentage inhibition of tumor volume in treated versus control mice bearing lung carcinoma LX-1 at a oral dose of 15 mg/kg; format: functional; conditions: Mus musculus; in short: as §3
[11] = Complete response in mice bearing lung carcinoma LX-1 at a oral dose of 15 mg/kg; format: functional, Mus musculus; in short: as §6
[12] = test system: NCI-H460; test: Complete response in CD1 mice with human Non-Small-Cell tumor at a oral dose of 15 mg/kg after treatment with compound; format: functional; in short: as §2
[13] = (§7) No. of dead mice/ total No. of mice with human Non-Small-Cell tumor xenograft at a oral dose of 9 mg/kg; format: ADME, organism-based; set-up: dose 9 mg/kg, route oral; conditions: in vivo; in short: as §4
[14] = test system: NCI-H460; test: as §7; format: ADME, organism-based; set-up: dose 9 mg/kg, route oral; conditions: in vivo; in short: as §4
[15] = test system: NCI-H460; test: Complete response in CD1 mice with human Non-Small-Cell tumor xenograft at a oral dose of 9 mg/kg; format: functional; in short: as §6
[16] = test system: NCI-H460; test: Complete response CD1 mice with human Non-Small-Cell tumor xenograft at a oral dose of 15 mg/kg; format: functional; in short: as §6
[17] = test system: NCI-H460; test: Percentage inhibition of tumor volume in treated versus control mice against human Non-Small-Cell tumor xenograft at a oral dose of 9 mg/kg; format: functional; conditions: Mus musculus; in short: as §3
[18] = test system: NCI-H460; test: Log 10 cell kill induced in mice with human Non-Small-Cell tumor xenograft at a oral dose of 5 mg/kg; format: functional; in short: as §5
[19] = test system: NCI-H460; test: Percentage of body weight loss of CD1 mice after treatment with compound; format: functional, Homo sapiens; in short: as §1
[20] = No. of dead mice/ total No. of mice bearing lung carcinoma LX-1 at a oral dose of 15 mg/kg; format: ADME, organism-based; set-up: dose 15 mg/kg, route oral; conditions: mouse, in vivo; in short: as §4
[21] = Percentage of body weight loss CD1 mice with human Non-Small-Cell tumor xenograft at a oral dose of 9 mg/kg; format: functional; conditions: dose 15 mg/kg, in the assay text read “oral dose of 15 mg/kg” for “oral dose of 9 mg/kg”; in short: as §1
[22] = test system: NCI-H460; test: No. of dead mice/ total No. of mice in CD1 mice with human Non-Small-Cell tumor at a oral dose of 1 mg/kg; format: ADME, organism-based; set-up: dose 1 mg/kg, route oral; conditions: in vivo; in short: as §4
[23] = Complete response in mice with lung carcinoma LX-1 at a oral dose of 3 mg/kg; format: functional, Mus musculus; in short: as §6
[24] = Percentage of body weight loss in mice with lung carcinoma LX-1 at a oral dose of 3 mg/kg; format: functional, Mus musculus; in short: as §1
[25] = test system: NCI-H460; test: Percentage of body weight loss in CD1 mice with human Non-Small-Cell tumor at a oral dose of 1 mg/kg; format: functional; in short: as §1
[26] = Log 10 cell kill induced by treatment in CD1 mice with human Non-Small-Cell tumor at a oral dose of 2 mg/kg
[27] = test system: NCI-H460; test: Log 10 cell kill induced by treatment in CD1 mice with human Non-Small-Cell tumor at a oral dose of 3 mg/kg; format: functional; in short: as §5
[28] = test system: NCI-H460; test: Percentage of body weight loss in CD1 mice with human Non-Small-Cell tumor at a oral dose of 4 mg/kg
[29] = test system: NCI-H460; test: Complete response in CD1 mice with human Non-Small-Cell tumor at a oral dose of 1 mg/kg; format: functional; in short: as §6
[30] = test system: NCI-H460; test: Complete response in CD1 mice with human Non-Small-Cell tumor at a oral dose of 2 mg/kg; format: functional; in short: as §6
[31] = Percentage of body weight loss in CD1 mice with human Non-Small-Cell tumor at a oral dose of 4 mg/kg; format: functional, Mus musculus; in short: as §1
[32] = Percentage inhibition of tumor volume in treated versus control mice against human Non-Small-Cell tumor xenograft at a oral dose of 4 mg/kg; format: functional; conditions: Mus musculus; in short: as §3
[33] = Log 10 cell kill induced by treatment in mice with lung carcinoma LX-1 at a oral dose of 3 mg/kg; format: functional, Mus musculus; in short: as §5
[34] = test system: NCI-H460; test: No. of dead mice/ total No. of mice with human Non-Small-Cell tumor at a oral dose of 2 mg/kg; format: ADME, organism-based; set-up: dose 2 mg/kg, route oral; conditions: in vivo; in short: as §4
[35] = test system: NCI-H460; test: Log 10 cell kill induced by treatment iin CD1 mice with human Non-Small-Cell tumor at a oral dose of 1 mg/kg; format: functional; in short: as §5
[36] = test system: NCI-H460; test: Complete response in CD1 mice with human Non-Small-Cell tumor at a oral dose of 3 mg/kg; format: functional; in short: as §6
[37] = No. of dead mice/ total No. of mice in mice with lung carcinoma LX-1 at a oral dose of 3 mg/kg; format: ADME, organism-based; set-up: dose 3 mg/kg, route oral; conditions: mouse, in vivo; in short: as §4
[38] = Percentage inhibition of tumor volume mice with lung carcinoma LX-1 at a oral dose of 3 mg/kg; format: functional; conditions: Mus musculus; in short: as §3
[39] = test system: NCI-H460; test: Percentage inhibition of tumor volume in treated versus control mice against human Non-Small-Cell tumor xenograft at a oral dose of 2 mg/kg; format: functional; conditions: Mus musculus; in short: as §3
[40] = test system: NCI-H460; test: Percentage inhibition of tumor volume in treated versus control mice against human Non-Small-Cell tumor xenograft at a oral dose of 1 mg/kg; format: functional; conditions: Mus musculus; in short: as §3
[41] = test system: NCI-H460; test: Percentage of body weight loss in CD1 mice with human Non-Small-Cell tumor at a oral dose of 2 mg/kg; format: functional; in short: as §1
[42] = Complete response in CD1 mice with human Non-Small-Cell tumor at a oral dose of 4 mg/kg; format: functional, Mus musculus; in short: as §6
[43] = test system: NCI-H460; test: Percentage inhibition of tumor volume in treated versus control mice against human Non-Small-Cell tumor xenograft at a oral dose of 3 mg/kg; format: functional; conditions: Mus musculus; in short: as §3
[44] = test system: NCI-H460; test: Log 10 cell kill induced by treatment in CD1 mice with human Non-Small-Cell tumor at a oral dose of 2 mg/kg; format: functional; in short: as §5
[45] = test system: NCI-H460; test: No. of dead mice/ total No. of mice with human Non-Small-Cell tumor at a oral dose of 3 mg/kg; format: ADME, organism-based; set-up: dose 3 mg/kg, route oral; conditions: in vivo; in short: as §4

Molecule CC[C@@]1(O)C(=O)OCc2c1cc1n(c2=O)Cc2cc3c(CN(C)C)c(O)ccc3nc2-1 [TOPOTECAN] has a BWL [1] of 0%, an LCK [2] of 1.7 and an inhibition in vivo at 15 mg/kg [3] of 98%. For the same molecule, the Toxicity [4] was 0, the BWL [5] was 6% and the LCK [6] was 3.7. The IC50 [7] was 1380 nM, the CR [8] was 0 and the inhibition in vivo at 5 mg/kg [9] was 80%. For the same molecule, the inhibition in vivo at 15 mg/kg [10] was 99%, the CR [11] was 4 and the LCK [12] was 2.1. It also gave a Toxicity [13] of 0, a Toxicity [14] of 0 and a CR [15] of 0. For the same molecule, the CR [16] was 0, the inhibition in vivo at 9 mg/kg [17] was 91% and the LCK [18] was 1.3. The BWL [19] was 0%, the Toxicity [20] was 0 and the BWL [21] was 8%.

CC[C@@]1(O)C(=O)OCc2c1cc1n(c2=O)Cc2c-1nc1ccccc1c2/C=N/OC(C)(C)C [GIMATECAN] gave a Toxicity [22] of 0, an IC50 [7] of 15 nM and a CR [23] of 8. The BWL [24] was 11%, the BWL [25] was 0% and the LCK [26] was 2.4. For the same molecule, the LCK [27] was 2.5, the BWL [28] was 23% and the CR [29] was 0. For the same molecule, the CR [30] was 5, the BWL [31] was 5% and the inhibition in vivo at 4 mg/kg [32] was 99%. It also gave an LCK [33] of 5.3, a Toxicity [34] of 0 and an LCK [35] of 1.4. For the same molecule, the CR [36] was 8, the Toxicity [37] was 0 and the inhibition in vivo at 3 mg/kg [38] was 100%. For the same molecule, the inhibition in vivo at 2 mg/kg [39] was 99%, the inhibition in vivo at 1 mg/kg [40] was 90% and the BWL [41] was 1%. For the same molecule, the CR [42] was 4, the inhibition in vivo at 3 mg/kg [43] was 100% and the LCK [44] was 2.4. The Toxicity [45] was 2.
